Experiments:
Mus musculus [1] = experiment: Compound was evaluated for mean day of death at 1.9 mg/kg at 6 h; type: functional
Summary of the method: (§1)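 Three-week-old female Swiss Webster mice inoculated ip with 2×10^5 PFU MCMV Smith strain. Groups of 15 dosed ip twice daily for 5 days, starting 6, 24 or 48 h post-inoculation. Held 21 days with daily mortality checks. Final mortality and mean day of death (dying animals) computed. Mortality versus placebo by Fisher Exact Test, MDD by Mann–Whitney U-rank test.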

L1210 = experiment: In vitro inhibition of L1210 cell growth.; type: functional, Mus musculus; design: concentration or dose not given beside the values
Summary of the method: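 Murine L1210 leukemia cells in static suspension culture in Fischer's medium with compound for 4 days. Growth rate is the ratio of control to treated population doubling time; where the rate changed, the final rate was used. IC50 is the concentration giving 50% of control growth rate; single-concentration value at 100 μM.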

Mus musculus [2] = experiment: Compound was evaluated for 15 mice treated ip twice daily for 5 days at a dose of 1.9 mg/kg at 48 hr followed (MCMV) virus inoculation; type: functional; conditions: route intraperitoneal; summary of the method: as §1
Mus musculus [3] = experiment: Compound was evaluated for percent mortality of mice inoculated with murine cytomegalovirus at a concentration of 16.7 mg/kg at 24 h; type: organism-based; design: dose 16.7 mg/kg; conditions: in vivo; summary of the method: as §1
Mus musculus [4] = experiment: Compound was evaluated for percent mortality of mice inoculated with murine cytomegalovirus at a concentration of 1.9 mg/kg at 6 h; type: organism-based; design: dose 1.9 mg/kg; conditions: in vivo; summary of the method: as §1
Mus musculus [5] = experiment: Compound was evaluated for 15 mice treated ip twice daily for 5 days at a dose of 16.7 mg/kg at 48 hr followed (MCMV) virus inoculation; type: functional; conditions: route intraperitoneal; summary of the method: as §1
Mus musculus [6] = experiment: Compound was evaluated for 15 mice treated ip twice daily for 5 days at a dose of 5.6 mg/kg at 24 hr followed (MCMV) virus inoculation; type: functional; conditions: route intraperitoneal; summary of the method: as §1
Mus musculus [7] = experiment: Compound was evaluated for percent mortality of mice inoculated with murine cytomegalovirus at a concentration of 5.6 mg/kg at 24 h; type: ADME, organism-based; design: dose 5.6 mg/kg; conditions: in vivo
Summary of the method: (§2)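 Three-week-old female Swiss Webster mice infected ip with 2×10^5 PFU MCMV Smith strain; groups of 15 given drug ip twice daily for 5 days, starting 6, 24 or 48 h after inoculation. Toxicity controls received drug without virus. Mortality followed daily for 21 days; final mortality compared with placebo by Fisher Exact Test.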

Mus musculus [8] = experiment: Compound was evaluated for mean day of death at 5.6 mg/kg at 48 h; type: functional; summary of the method: as §1
[9] = Inhibition of herpes simplex virus (HSV-2) in human foreskin fibroblasts cell lines was determined by plaque assay; conditions: Fibroblast
[10] = Cytotoxicity of human simplex virus type 1 in monkey kidney cells; type: functional, cell-based; conditions: Cercopithecidae
Summary of the method: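 Visual cytotoxicity was scored in uninfected cells of the same host monolayers used for the plaque assays, on a 0 to 4+ scale at 35- and 60-fold magnification, at the time plaques were counted.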

[11] = Inhibition of herpes simplex virus type 1(HSV-1) in human foreskin fibroblasts cell lines was determined by plaque assay; type: functional, cell-based; conditions: Fibroblast
Summary of the method: (§3)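 Plaque reduction used MCMV Smith in primary mouse embryo fibroblasts, HCMV AD169 in low-passage HFF, and HSV-1 E-377 and HSV-2 MS in MEF, rabbit kidney or HFF. IC50 was determined against untreated controls; two or more experiments.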

Mus musculus [12] = experiment: Compound was evaluated for 15 mice treated ip twice daily for 5 days at a dose of 1.9 mg/kg at 24 hr followed (MCMV) virus inoculation; type: functional; conditions: route intraperitoneal; summary of the method: as §1
Mus musculus [13] = species: Mus musculus; experiment: Cytotoxicity of human simplex virus type 1 in mouse embryo fibroblasts cells; conditions: Fibroblast
Mus musculus [14] = experiment: Compound was evaluated for 15 mice treated ip twice daily for 5 days at a dose of 1.9 mg/kg followed (MCMV) virus inoculation; type: functional; conditions: route intraperitoneal
Mus musculus [15] = experiment: Compound was evaluated for percent mortality of mice inoculated with murine cytomegalovirus at a concentration of 50 mg/kg at 48 h; type: ADME, organism-based; design: dose 50 mg/kg; conditions: in vivo; summary of the method: as §2
Neoplastic cell line = experiment: Compound was evaluated for cytotoxic activity against KB cells.; type: functional, cell-based; conditions: Homo sapiens
Summary of the method: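 KB cells grown in MEM(H) + 5% FBS. Compound effects measured on radiolabelled precursor incorporation into DNA, RNA and protein. IC50s from linear regression of percent inhibition vs log concentration. The three IC50s were averaged, with 2–5 experiments averaged. Runs rejected if the acyclovir/ganciclovir control deviated >1.5 SD from its mean.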

Mus musculus [16] = experiment: Compound was evaluated for mean day of death at 16.7 mg/kg at 24 h; type: functional; summary of the method: as §1
Mus musculus [17] = experiment: Compound was evaluated for percent mortality of mice inoculated with murine cytomegalovirus at a concentration of 5.6 mg/kg; drug toxicity control; type: functional; summary of the method: as §2
[18] = Inhibition of herpes simplex virus type 1(HSV-1) in monkey kidney cell was determined by plaque assay; type: functional, cell-based; conditions: Cercopithecidae
Summary of the method: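 HSV-1 S-148 strain plaque reduction in BSC-1 monkey kidney monolayers, with about 100 PFU inoculum and compound dissolved in the overlay medium. IC50 came from linear regression of percent inhibition against log concentration, with a positive control in each set.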

Mus musculus [19] = experiment: Compound was evaluated for 15 mice treated ip twice daily for 5 days at a dose of 5.6 mg/kg followed (MCMV) virus inoculation; type: functional; conditions: route intraperitoneal
Mus musculus [20] = experiment: Compound was evaluated for percent mortality of mice inoculated with murine cytomegalovirus at a concentration of 50 mg/kg at 24 h; type: ADME, organism-based; design: dose 50 mg/kg; conditions: in vivo; summary of the method: as §2
Mus musculus [21] = experiment: Compound was evaluated for 15 mice treated ip twice daily for 5 days at a dose of 50 mg/kg at 6 hr followed (MCMV) virus inoculation; type: functional; conditions: route intraperitoneal; summary of the method: as §1
Mus musculus [22] = species: Mus musculus; experiment: Inhibition of murine cytomegalo virus in mouse embryo fibroblasts cell lines was determined by plaque assay; type: functional, organism-based; conditions: Fibroblast; summary of the method: as §3
Mus musculus [23] = experiment: Compound was evaluated for mean day of death at 50 mg/kg at 24 h; type: functional; summary of the method: as §1
[24] = Compound was evaluated for percent mortality of mice inoculated with murine cytomegalovirus at a concentration of 16.7 mg/kg; drug toxicity control; type: organism-based; design: dose 16.7 mg/kg; conditions: mouse, in vivo
Summary of the method: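 Drug toxicity control: uninfected three-week-old female Swiss Webster mice, groups of 15, dosed ip twice daily for 5 days. Held 21 days with daily mortality checks. Final mortality and mean day of death for animals that died were calculated.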

Mus musculus [25] = species: Mus musculus; experiment: Inhibition of herpes simplex virus […](HSV-2) in mouse embryo fibroblasts cell lines was determined by plaque assay; type: functional, organism-based; conditions: Fibroblast; summary of the method: as §3
Mus musculus [26] = experiment: Compound was evaluated for percent mortality of mice inoculated with murine cytomegalovirus at a concentration of 16.7 mg/kg at 6 h; type: organism-based; design: dose 16.7 mg/kg; conditions: in vivo; summary of the method: as §1
Homo sapiens = species: Homo sapiens; experiment: Inhibition of human cytomegalo virus (HCMV) in human foreskin fibroblasts cell lines was determined by plaque assay; type: functional, organism-based; conditions: Fibroblast
Summary of the method: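 HCMV Towne strain (plaque-purified P0) plaque reduction in HFF monolayers in MEM(E) with 10% FBS. Inoculum held about 50 PFU, with compound dissolved in the overlay medium. IC50 came from linear regression of percent inhibition against log concentration, with ganciclovir or acyclovir positive controls in every set; two to five experiments.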

Mus musculus [27] = experiment: Compound was evaluated for mean day of death at 1.9 mg/kg at 24 h; type: functional; summary of the method: as §1
[28] = Inhibition of herpes simplex virus type 1(HSV-1) in mouse embryo fibroblasts cell lines was determined by plaque assay; conditions: Fibroblast
Mus musculus [29] = experiment: Compound was evaluated for 15 mice treated ip twice daily for 5 days at a dose of 16.7 mg/kg at 24 hr followed (MCMV) virus inoculation; type: functional; conditions: route intraperitoneal; summary of the method: as §1
Mus musculus [30] = experiment: Compound was evaluated for 15 mice treated ip twice daily for 5 days at a dose of 16.7 mg/kg at 6 hr followed (MCMV) virus inoculation; type: functional; conditions: route intraperitoneal; summary of the method: as §1
Mus musculus [31] = experiment: Compound was evaluated for percent mortality of mice inoculated with murine cytomegalovirus at a concentration of 5.6 mg/kg at 6 h; type: ADME, organism-based; design: dose 5.6 mg/kg; conditions: in vivo; summary of the method: as §2

`Nc1ncnc2c1c(Br)cn2COC(CO)CO` gave an MDD (Mus musculus [1]) of 6.2, an Activity (L1210) of 0% and an Activity (Mus musculus [2]) of 10. The Mortality (Mus musculus [3]) was 80%, the Mortality (Mus musculus [4]) was 33% and the Activity (Mus musculus [5]) was 13. The Activity (Mus musculus [6]) was 3, the Mortality (Mus musculus [7]) was 20% and the MDD (Mus musculus [8]) was 5.5. The IC50 [9] was 300 nM, the IC50 [10] was over 100000 nM and the IC50 [11] was 200 nM. For the same compound, the Activity (Mus musculus [12]) was 9, the IC50 (Mus musculus [13]) was over 158000 nM and the Activity (Mus musculus [14]) was 0. For the same compound, the Mortality (Mus musculus [15]) was 87%, the IC50 (Neoplastic cell line) was over 100000 nM and the MDD (Mus musculus [16]) was 7.1. The mortality at 5.6 mg/kg (Mus musculus [17]) was 0%, the IC50 [18] was 2000 nM and the Activity (Mus musculus [19]) was 0. For the same compound, the Mortality (Mus musculus [20]) was 93%, the Activity (Mus musculus [21]) was 9 and the IC50 (Mus musculus [22]) was 30 nM. For the same compound, the MDD (Mus musculus [23]) was 8.8, the Mortality [24] was 7% and the IC50 (Mus musculus [25]) was 1900 nM. The Mortality (Mus musculus [26]) was 60%, the IC50 (Homo sapiens) was 1600 nM and the MDD (Mus musculus [27]) was 4.8. It also gave an IC50 [28] of 1900 nM, an Activity (Mus musculus [29]) of 12 and an Activity (Mus musculus [30]) of 9. For the same compound, the Mortality (Mus musculus [31]) was 7%.
